Data on three molecules can be found in ChEMBL document CHEMBL1629577, “Activity of T-705 in a hamster model of yellow fever virus infection in comparison with that of a chemically related compound, T-1106” (Antimicrob Agents Chemother, 2009).

Series [1] deals with Yellow fever virus. The experiment in a line: Antiviral activity against Yellow fever virus 17D infected in African green monkey Vero cells assessed as inhibition of virus induced cytopathic effect by microscopic analysis. Format: functional, cell-based. In general terms: Protection from cytopathic effect is a common read-out in antiviral testing.
Series [2] concerns Yellow fever virus. The experiment in a line: Antiviral activity against Yellow fever virus 17D infected in African green monkey Vero cells assessed as inhibition of virus induced cytopathic effect […] by NR dye uptake assay. Format: functional, cell-based.
The subject of series [3] is Yellow fever virus. The experiment in a line: Antiviral activity against Yellow fever virus 17D infected in African green monkey Vero cells assessed as inhibition of virus induced cytopathic effect by luciferase reporter gene assay. It is filed as functional, cell-based.
The nature of series [4]: Cytotoxicity against African green monkey Vero cells by luciferase-based cell viability assay. The settings on record: chlorocebus sabaeus. The method, boiled down:
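Uninfected Vero cells exposed to compound were assayed for ATP content by luminescence (Cell-Titer Glo) to derive the CC50.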

Series [5] deals with Yellow fever virus. The experiment in a line: Antiviral activity against Yellow fever virus 17D infected in African green monkey Vero cells assessed as reduction in virus yield. Format: functional. Summed up:
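Virus yield reduction in Vero cells infected with YFV 17D after compound exposure, with progeny virus titred by CCID50. The EC90 was averaged over separate experiments.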

Series [6] is described as follows: Selectivity index, ratio of CC50 for African green monkey vero cells to EC90 for Yellow fever virus 17D. Particulars: read-out: Selectivity Index. Format: toxicity, cell-based. The method, boiled down: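 SI was calculated as the CC50 in uninfected Vero cells divided by the EC90 from the YFV 17D virus yield reduction assay in Vero cells.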
Series [7] has as its system Yellow fever virus. The experiment in a line: Antiviral activity against Yellow fever virus 17D infected in African green monkey Vero cells assessed as time required for inhibition of viral replication at 6400 uM up to 12 hrs post-viral infection. Format: functional, cell-based.
The subject of series [8] is Yellow fever virus. The experiment in a line: Antiviral activity against 10^2 CCID50 Yellow fever virus Jimenez infected in syrian golden hamster assessed as reduction in viral titer in liver at 32 mg/kg/day administered twice daily for 8 days started 6 days post infection by quantitative RT-PCR analysis. Format: functional.
Series [9] relates to Yellow fever virus. The experiment in a line: Antiviral activity against 10^2 CCID50 Yellow fever virus Jimenez infected in syrian golden hamster assessed as serum ALT level at 32 mg/kg/day, po administered twice daily for 8 days started 4 hrs prior to viral infection. Format: functional.
The test system of series [10] is Syrian golden hamster. The experiment in a line: Toxicity in syrian golden hamster infected with 10^2 CCID50 Yellow fever virus Jimenez assessed as weight change at 32 mg/kg/day, po administered twice daily for 8 days started 4 hrs prior to viral infection relative to control. It is filed as organism-based, Mesocricetus auratus. Further details: route oral. Particulars: in vivo.

The test system of series [11] is Yellow fever virus. The experiment in a line: Antiviral activity against 10^2 CCID50 Yellow fever virus Jimenez infected in syrian golden hamster assessed as mean day of death […] at 32 mg/kg/day, po administered twice daily for 8 days started 4 hrs prior to viral infection relative to control. Format: functional.
In series [12] the test system is Yellow fever virus. The experiment in a line: Antiviral activity against 10^2 CCID50 Yellow fever virus Jimenez infected in syrian golden hamster assessed as mean day of death […] at 10 mg/kg/day, po administered twice daily for 8 days started 4 hrs prior to viral infection relative to control. It is filed as functional.
Series [13] relates to Yellow fever virus. The experiment in a line: Antiviral activity against 10^2 CCID50 Yellow fever virus Jimenez infected in syrian golden hamster assessed as serum survival of animal at 32 mg/kg/day, po administered twice daily for 8 days started 4 hrs prior to viral infection. Format: functional, organism-based.
The subject of series [14] is Syrian golden hamster. The experiment in a line: Toxicity in syrian golden hamster infected with 10^2 CCID50 Yellow fever virus assessed as weight change in surviving animals at 400 mg/kg/day, po BID administered for 8 days started 4 days post viral challenge. Format: organism-based, Mesocricetus auratus. The settings on record: in vivo. Details: route oral.
For series [15], the system named is Syrian golden hamster. The experiment in a line: Toxicity in syrian golden hamster infected with 10^2 CCID50 Yellow fever virus assessed as weight change in surviving animals at 400 mg/kg/day, po BID administered for 8 days started 5 days post viral challenge. Particulars: in vivo. Format: organism-based, Mesocricetus auratus. Details: route oral.
Series [16] deals with Syrian golden hamster. The experiment in a line: Toxicity in syrian golden hamster infected with 10^2 CCID50 Yellow fever virus assessed as weight change in non surviving animals at 400 mg/kg/day, po BID administered for 8 days started 4 days post viral challenge. Format: organism-based, Mesocricetus auratus. Further details: route oral. Particulars: in vivo.
For series [17], the system named is Syrian golden hamster. The experiment in a line: Toxicity in syrian golden hamster infected with 10^2 CCID50 Yellow fever virus assessed as weight change in non surviving animals at 400 mg/kg/day, po BID administered for 8 days started 5 days post viral challenge. Format: organism-based, Mesocricetus auratus. Further details: route oral. Particulars: in vivo.

In series [18] the test system is Syrian golden hamster. The experiment in a line: Toxicity in syrian golden hamster infected with 10^2 CCID50 Yellow fever virus Jimenez assessed as weight change at 400 mg/kg/day, po administered twice daily for 8 days started 2 day post viral infection. It is filed as organism-based, Mesocricetus auratus. Further details: route oral. The settings on record: in vivo.

The test system of series [19] is Syrian golden hamster. The experiment in a line: Toxicity in syrian golden hamster infected with 10^2 CCID50 Yellow fever virus Jimenez assessed as weight change at 400 mg/kg/day, po administered twice daily for 8 days started 3 day post viral infection. Format: organism-based, Mesocricetus auratus. Particulars: in vivo. Further details: route oral.
For series [20], the system named is Syrian golden hamster. The experiment in a line: Toxicity in syrian golden hamster infected with 10^2 CCID50 Yellow fever virus Jimenez assessed as weight change at 400 mg/kg/day, po administered twice daily for 8 days started 4 day post viral infection. It is filed as organism-based, Mesocricetus auratus. Particulars: in vivo. Further details: route oral.
For series [21], the system named is Syrian golden hamster. The experiment in a line: Toxicity in syrian golden hamster infected with 10^2 CCID50 Yellow fever virus Jimenez assessed as weight change at 400 mg/kg/day, po administered twice daily for 8 days started 5 day post viral infection. Format: organism-based, Mesocricetus auratus. Details: route oral. The settings on record: in vivo.
The test system of series [22] is Syrian golden hamster. The experiment in a line: Toxicity in syrian golden hamster infected with 10^2 CCID50 Yellow fever virus Jimenez assessed as weight change at 400 mg/kg/day, po administered twice daily for 8 days started 1 day post viral infection. Format: organism-based, Mesocricetus auratus. Further details: route oral. The settings on record: in vivo.
For series [23], the system named is Syrian golden hamster. The experiment in a line: Toxicity in syrian golden hamster infected with 10^2 CCID50 Yellow fever virus Jimenez assessed as weight change at 400 mg/kg/day, po administered twice daily for 8 days started 4 hrs prior to viral infection relative to control. It is filed as organism-based, Mesocricetus auratus. Details: route oral. The settings on record: in vivo.

For series [24], the system named is Syrian golden hamster. The experiment in a line: Toxicity in syrian golden hamster infected with 10^2 CCID50 Yellow fever virus Jimenez assessed as weight change at 100 mg/kg/day, po administered twice daily for 8 days started 4 hrs prior to viral infection. The settings on record: in vivo. Format: organism-based, Mesocricetus auratus. Details: route oral.
The subject of series [25] is Syrian golden hamster. The experiment in a line: Toxicity in syrian golden hamster infected with 10^2 CCID50 Yellow fever virus Jimenez assessed as weight change at 200 mg/kg/day, po administered twice daily for 8 days started 4 hrs prior to viral infection relative to control. Details: route oral. Particulars: in vivo. Format: organism-based, Mesocricetus auratus.

For series [26], the system named is Syrian golden hamster. The experiment in a line: Toxicity in syrian golden hamster assessed as number of animals alive at 400 mg/kg/day, po BID administered for 8 days. Format: organism-based, Mesocricetus auratus. Details: route oral. Particulars: in vivo, 192 h. The method, boiled down:
(§1)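 Uninfected toxicity-control hamsters, three per group, were dosed p.o. in 0.4% carboxymethyl cellulose twice daily, 12 h apart, for 8 days. Deaths were recorded daily. Body weights were taken at 0, 3 and 6 dpi.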

For series [27], the system named is Syrian golden hamster. The experiment in a line: Toxicity in syrian golden hamster assessed as weight change at 400 mg/kg/day, po BID administered for 8 days. Format: organism-based, Mesocricetus auratus. Details: route oral. Particulars: in vivo, 192 h. Summed up:
as §1

The subject of series [28] is Yellow fever virus. The experiment in a line: Antiviral activity against 10^2 CCID50 Yellow fever virus Jimenez infected in syrian golden hamster assessed as serum ALT level at 10 mg/kg/day, po administered twice daily for 8 days started 4 hrs prior to viral infection. It is filed as functional.
Series [29] deals with Syrian golden hamster. The experiment in a line: Toxicity in syrian golden hamster infected with 10^2 CCID50 Yellow fever virus Jimenez assessed as weight change at 10 mg/kg/day, po administered twice daily for 8 days started 4 hrs prior to viral infection relative to control. Format: organism-based, Mesocricetus auratus. Further details: route oral. The settings on record: in vivo.

For series [30], the system named is Yellow fever virus. The experiment in a line: Antiviral activity against 10^2 CCID50 Yellow fever virus Jimenez infected in syrian golden hamster assessed as mean day of death […] at 50 mg/kg/day, po administered twice daily for 8 days started 4 hrs prior to viral infection relative to control. It is filed as functional.
For series [31], the system named is Yellow fever virus. The experiment in a line: Antiviral activity against 10^2 CCID50 Yellow fever virus Jimenez infected in syrian golden hamster assessed as serum survival of animal at 50 mg/kg/day, po administered twice daily for 8 days started 4 hrs prior to viral infection. It is filed as functional, organism-based.

Calls of active or inactive are those of the source. No cut-off for these calls is given here.

Regarding `NC(=O)c1nccn([C@@H]2O[C@H](CO)[C@@H](O)[C@H]2O)c1=O`, the EC50 (commonly the concentration needed to bring the measured effect to its halfway point) was determined as 1.08 mM in series [1], 1.8 mM in series [2] and 2.63 mM in series [3]. For the same molecule, the CC50 (as a rule, the concentration at which the toxic effect on the cells reaches its halfway point) in series [4] is greater than 4 mM. Further, in [5], the EC90 (as a rule, the concentration needed for an effect of 90%) worked out at 1.11 mM. Also, the selectivity ratio in [6] was greater than 3.6. Moreover, the result in series [7] and in series [13] was Active. Moreover, the Activity is recorded as 85 IU/L in series [8], 154 IU/L in series [9] and 0.2 g in [10]. The Time is greater than 21 days in series [11] and 8 days in series [12].

On to `NC(=O)c1nc(F)c[nH]c1=O` [FAVIPIRAVIR], for which the Activity in [14] was 2.2 g; in [15], -2.8 g; in series [16] it was -18.5 g; in series [17] it was -7.3 g; in series [18], 0 g; in [19], -4.1 g. Further, the Activity is recorded as -3 g in series [20]; -4.5 g in [21]; -0.3 g in series [22]; 5.2 g in [23]; -2.9 g in series [24]; 2.2 g in [25]. The Activity result in series [26] is “Non-toxic”; in series [27] it was 5.3 g. In [4], the half-maximal cytotoxic concentration (CC50) was greater than 6.37 mM. Moreover, in series [6], the selectivity ratio is greater than 19.

For `NC(=O)c1ncn([C@@H]2O[C@H](CO)[C@@H](O)[C@H]2O)n1` [RIBAVIRIN], the EC50 in series [1] came to 0.028 mM. This molecule displayed a CC50 in series [4] greater than 4.1 mM. Further, the EC90 in series [5] worked out at 0.69 mM. The selectivity ratio in series [6] was greater than 6. Besides, the figures for the Activity in series [28] and in series [29] were 103 IU/L and 2.4 g, respectively. Further, in series [30], the Time is greater than 21 days. Besides, in [31], the outcome was Active.
